In ChEMBL document CHEMBL1153560, “In vitro activities of doripenem and six comparator drugs against 423 aerobic and anaerobic bacterial isolates from infected diabetic foot wounds” (2008):

System: Clostridium perfringens
Assay: Antibacterial activity against Clostridium perfringens isolated from patient with diabetic foot infection assessed as percent resistant isolates after 44 to 48 hrs by agar dilution method
Format: functional
Outline: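 Agar dilution per CLSI M11-A7. Twofold drug dilutions made on the test day and added to molten agar. Replicator-applied inoculum of 10^5 CFU/spot. Drug-free control plates inoculated before and after each drug set. Incubation at 37°C for 44 to 48 h, anaerobic chamber. MIC taken as the lowest concentration giving no growth or a marked change in growth versus controls.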

| SMILES | Activity [%] |
| --- | --- |
| CCC[C@@H]1C[C@@H](C(=O)N[C@@H]([C@H]2O[C@H](SC)[C@H](O)[C@@H](O)[C@H]2O)[C@H](C)Cl)N(C)C1 [CLINDAMYCIN] | 0 |
| C[C@@H](O)[C@H]1C(=O)N2C(C(=O)O)=C(S[C@@H]3CN[C@H](CNS(N)(=O)=O)C3)[C@H](C)[C@H]12 [DORIPENEM] | 0 |
| C[C@@H](O)[C@H]1C(=O)N2C(C(=O)O)=C(S[C@@H]3CN[C@H](C(=O)Nc4cccc(C(=O)O)c4)C3)[C@H](C)[C@H]12 [ERTAPENEM] | 0 |
| C[C@@H](O)[C@H]1C(=O)N2C(C(=O)O)=C(SCCNC=N)C[C@H]12 [IMIPENEM ANHYDROUS] | 0 |
| C[C@@H](O)[C@H]1C(=O)N2C(C(=O)O)=C(S[C@@H]3CN[C@H](C(=O)N(C)C)C3)[C@H](C)[C@H]12 [MEROPENEM] | 0 |
| Cc1ncc([N+](=O)[O-])n1CCO [METRONIDAZOLE] | 0 |
